RGS4 act – potentiators or activators of RGS4; HEK293 M3R/inducible RGS4, carbachol calcium flux Fluo4; stronger effect = lower value; B-score at 10 µM; 310,000 compounds, 0.92% hits; AID 463111;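 active = B-score of the integrated calcium signal more than 4 SD below the library mean, with starting fluorescence not abnormally high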;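 also: negative B-score means reduced calcium response which marks RGS4 activation or potentiation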
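Detection: kinetic calcium fluorescence imaging with Fluo4-AM dye, 2 µM / Material: HEK293 cells with stable M3R and inducible RGS4 / Schedule: recording 10 s baseline at 1 Hz, 100 s post-agonist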
MrgX1 ag – activates human MrgX1 receptor signaling. Q96LB2. MrgX1-HEK293 cells, Fluo-4 calcium fluorescence, agonist mode; stronger effect = higher value. B-score at 10 µM. 310,000 compounds, 0.44% hits;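 active = calcium response B-score plate-corrected fluorescence ratio at least 3 library SD, with starting fluorescence B-score inside 5 SD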
Target sequence (Q96LB2 whole entry, looked up): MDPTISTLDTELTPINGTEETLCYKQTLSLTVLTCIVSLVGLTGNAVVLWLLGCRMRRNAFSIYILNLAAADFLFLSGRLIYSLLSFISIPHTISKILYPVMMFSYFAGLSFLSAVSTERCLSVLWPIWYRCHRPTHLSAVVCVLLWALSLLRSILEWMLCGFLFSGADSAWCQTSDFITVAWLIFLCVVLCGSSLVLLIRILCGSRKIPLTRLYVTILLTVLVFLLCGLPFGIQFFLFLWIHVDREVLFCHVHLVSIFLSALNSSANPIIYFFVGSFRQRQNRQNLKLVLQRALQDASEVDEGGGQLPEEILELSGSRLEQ
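Test system: HEK293 cells stably expressing human MrgX1 receptor; amount: 15,000 cells per well; doses: compound delivered in addition one of three; times: overnight plating before 1 h dye loading; detection: Fluo-4 NW calcium-flux fluorescence, kinetic read; read-out basis: B-scored fluorescence response ratio; controls: positive and negative controls per plate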
RGS4 block – inhibitors of human RGS4 | P49798 | HEK293 M3R/RGS4 inducible, Fluo-4 calcium flux; stronger effect = higher value; triggered by carbachol at its EC20 | B-score at 10 µM | 310,000 compounds, 0.45% hits | AID 463165;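 active = B-score, a plate-corrected calcium signal, over three deviations above library mean, with baseline fluorescence within five deviations of library mean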;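 also: RGS4 expression induced by doxycycline in cells with stable M3 receptor; B-score is computed from the integrated fluorescence ratio over baseline after carbachol; higher B-score means a larger calcium signal and so more RGS4 inhibition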
Target sequence (P49798 whole entry, looked up): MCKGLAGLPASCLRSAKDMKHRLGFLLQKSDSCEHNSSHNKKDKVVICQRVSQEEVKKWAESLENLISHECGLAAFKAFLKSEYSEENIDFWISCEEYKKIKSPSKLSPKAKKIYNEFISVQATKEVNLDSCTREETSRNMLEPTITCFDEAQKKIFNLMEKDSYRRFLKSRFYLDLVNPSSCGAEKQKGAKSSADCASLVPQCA
MrgX1 allo act – human MrgX1 positive allosteric modulation, primary screen. 310,000 compounds, 0.63% hits. Q96LB2. B-score at 10 µM. AID 588675. MrgX1-HEK293, Fluo-4 calcium flux, FDSS; stronger effect = higher value;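 active = plate-corrected calcium response at least 3 library SD above typical, normal starting fluorescence, not activating the receptor alone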;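 also: compound read alongside a low EC10 to EC30 dose of BAM8-22 agonist; peak minus trough fluorescence over baseline measured at the second addition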
MrgX1 antagonist – blocks BAM8-22 activation of human MrgX1 receptor; Q96LB2; MRGX1-HEK293 calcium flux, Fluo-4, BAM8-22 antagonism; stronger effect = lower value; B-score at 10 µM; 310,000 compounds, 1.3% hits; AID 588676;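 active = calcium-response B-score plate-corrected more than 3 library SD below zero, starting fluorescence within 5 deviations, no agonist response on first addition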;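 also: peak minus trough fluorescence over baseline after final BAM8-22 challenge near maximal dose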
* = called active by the depositor; i = inactive; . = no result shown. This is a sample that favours compounds with a hit; in the whole collection about 3.5% have one here.

SMILES	RGS4 act	MrgX1 ag	RGS4 block	MrgX1 allo act	MrgX1 antagonist
COc1ccc(S(=O)(=O)N(C)CC(=O)NCCC2=CCCCC2)cc1OC	i	i	i	i	-5.91*
Cc1c(O)ccc2cc(S(=O)(=O)c3ccccc3)c(=O)oc12	-7.77*	i	i	i	i
COc1ccccc1NC(=O)Cn1cc(C(=O)c2ccco2)c2ccccc21	i	i	i	i	i
CCOc1cc(/C=C2\N=C(SCC)SC2=O)cc([N+](=O)[O-])c1OC(C)=O	i	i	i	i	i
CCC(C)c1ccc(C(C)NC(=S)NC2CCCCC2)cc1 (stereo not drawn)	-8.41*	i	i	i	i
CCN1C(=O)/C(=C\N2CCCCCC2)SC1=S	-8.28*	i	i	i	i
COc1ccc(N(Cc2cc3ccc(C)cc3[nH]c2=O)C(=O)C2CCCO2)cc1 (stereo not drawn)	i	i	i	i	i
COc1cc2c(cc1OC)-c1cc(NC3CCCCCC3)nc(=O)n1CC2	i	i	i	i	-6.19*
Cc1ccc(S(C)(=O)=O)cc1C(=O)N1CC(C(N)=O)Oc2ccccc21 (stereo not drawn)	i	i	i	i	i
O=C(N/N=C/c1c(O)ccc2ccccc12)c1cccnc1	i	i	i	i	-7.6*
Cc1nc2ccccc2c2oc(C(=O)NC3CC3)cc12	i	i	i	i	i
CN1CCN(CCCC(=O)c2ccc(F)cc2)CC1	i	i	i	i	i
C=CCOc1ccc(/C=N/NC(=O)c2cc3c(OC)cc(OC)cc3[nH]2)cc1	-8.13*	i	i	i	i
CSc1sc(C(=O)N(C)C)c2c1S(=O)(=O)N(C)c1ccccc1-2	i	i	i	i	i
O=C(O)C1CSC2(c3ccc(Br)cc3)CCC(=O)N12 (stereo not drawn)	i	i	i	i	i
CCCCCCCOC(=O)C[N+](C)(C)CCOC1CC2CCC1(C)C2(C)C (stereo not drawn)	-8.15*	.	i	.	.
OCc1ccccc1SSc1ccccc1CO	i	41.2*	i	i	i
O=c1/c(=C\c2cc([N+](=O)[O-])cc([N+](=O)[O-])c2O)sc2nc3ccccc3n12	.	29.1*	.	i	i
COc1cc(C(=O)NNC(=S)NC(=O)c2ccc3c(c2)OCO3)cc(OC)c1OC	i	i	i	i	i
CC(C)(C)c1ccc(Cn2nnc3c(=O)[nH]c(C4CCCN(C(=O)Cc5cccs5)C4)nc32)cc1 (stereo not drawn)	i	i	i	i	i
COc1ccc(C(=O)Nc2c(N)nc(SCC(=O)c3ccccc3)[nH]c2=O)cc1	i	i	i	i	i
Cc1cccc(-c2nnc(-c3cccc(NC(=O)Cc4cccs4)c3)o2)c1	-7.41*	i	i	i	i
O=C(Nc1ccccc1C(=O)NC(Cc1ccc(O)cc1)C(=O)O)c1ccccc1 (stereo not drawn)	i	i	i	i	i
CC[N+](C)(CC)CCC(c1ccccc1)C1CCCCC1 (stereo not drawn)	-8.65*	i	i	i	i
O=C(COC(=O)/C=C/c1ccccc1)NCC1CCCO1 (stereo not drawn)	i	i	i	9.84*	i
SMILES	RGS4 act	MrgX1 ag	RGS4 block	MrgX1 allo act	MrgX1 antagonist
Cc1ccc(/C=C/C(=O)c2ccccc2)cc1	i	i	i	i	i
O=C(/C=C/c1ccc(N2CCC(c3ccccc3)=N2)cc1)c1ccccc1	-7.94*	i	i	i	i
Cc1c(Cl)c([N+](=O)[O-])nn1CCCC(=O)Nc1c(C)n(C)n(-c2ccccc2)c1=O	-7.33*	i	i	i	i
CC(C#N)Sc1ncnc2sc(-c3ccccc3)cc12 (stereo not drawn)	i	i	i	i	i
Cc1cnc(CN(C)C(=O)c2ccc3oc(Cc4ccc(Cl)cc4)nc3c2)[nH]1	-7.18*	i	i	i	i
CCOC(=O)c1c(NC(=O)CSc2nnc(-c3ccccc3)n2CC)sc(C(C)=O)c1C	i	i	i	i	i
Cc1nnc(N2C(=O)C(O)=C(C(=O)c3ccco3)C2c2ccc(C(C)(C)C)cc2)s1 (stereo not drawn)	i	26.8*	i	i	i
O=S(=O)(c1ccc(-c2ccon2)s1)N1CCCC1	i	i	i	i	i
CCN(CC)c1ccc(/C=C(/C#N)c2nc3ccc(C)cc3[nH]2)c(OC(C)C)c1	i	40.5*	i	i	i
Cc1cc2nc3ccc(=[N+](C)C)cc-3sc2cc1N	-8.45*	.	i	.	.
Fc1ccccc1CN1CCCCCCC1	i	i	i	i	i
CN1C(=O)/C(=C/c2ccccc2OCc2cccc(F)c2)N(C)C1=S	-9.94*	i	i	i	i
CN(C)c1ccc(/C=N/N2CCN(c3ccccn3)CC2)cc1	i	i	i	i	i
CC1(C)Cc2ccccc2-c2nc(NCCCO)[nH]c(=O)c21	i	i	i	i	i
O=[N+]([O-])c1cc(S(=O)(=O)N2CCCCCC2)ccc1F	.	i	.	6.63*	i
CCc1nn(C(C)C(=O)NCCc2ccccc2)c(=O)c2cc3occc3n12 (stereo not drawn)	i	i	i	i	i
CN(C)Cc1nc2c(c(=O)[nH]1)C1(CCCCC1)Cc1ccccc1-2	i	i	i	i	i
COC(=O)CCC(=O)N1CCCC(N2CCN(c3cccc(C(F)(F)F)c3)CC2)C1 (stereo not drawn)	i	i	i	i	i
Cn1c(CNC(=O)CCNC(=O)c2ccccc2)cc(=O)n(C)c1=O	i	i	i	i	i
CCc1ccc(OCC(=O)NNC(=O)Cc2ccc(S(=O)(=O)N3CCOCC3)s2)cc1	i	i	i	i	-6.9*
COC(=O)c1cc(=O)n(Cc2ccc(OC)c(OC)c2)c(=Nc2ccc(F)cc2)s1	i	i	i	i	i
COc1ccc(CC(=O)Nc2ccccc2N2CCOCC2)cc1OC	i	i	i	i	i
CCOC(=O)COc1cccc2c(=O)n(CC(=O)N3CCCCC3)ccc12	i	i	i	i	i
O=C(Cc1cccs1)Nc1ccc(-c2nnn(CC(=O)N3CCOCC3)n2)cc1	i	i	i	i	-6.39*

Assay outcomes as filed in PubChem.
